Source: PubChem BioAssay
rRNA inh HTS = inhibitors of bacterial rRNA selective over humanized ribosomes. E. coli WT GFP vs humanized-ribosome RFP mutants, fluorescence, 24 h; hits give low values; DMSO median 0, no signal -100. AID 720706. hit rate 1.6% among 350,000. GFP signal change (wild-type ribosome), % (concentration not given with the values);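 active = significant combined selectivity score with lowered wild-type GFP, culture density cut under 30%, mutant RFP and density less affected; inactive = any of these conditions unmet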
SKN-1 block = blocks SKN-1 activity in C. elegans. inhibition, % at 21.8 µM. hit rate 0.49% among 360,000. AID 624304. C. elegans VP596 Pgst-4::GFP/RFP ratio, acrylamide-induced, 24 h;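 active = interference check ratio from 0.5 to 1.5 plus GFP to RFP signal ratio inhibition reaching or exceeding a fixed threshold, cut at about 30% in these data, passing the limit was not always enough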
hiPSC survival = enhancers of human iPSC single-cell survival. hiPSC single-cell survival, ATPlite luminescence; 100% = ROCK inhibitor wells, 0% = DMSO. survival enhancement, % at 20 µM. hit rate 0.044% among 360,000; in the data active = survival enhancement above about 18%;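 also: cells exposed to compounds for 16 hours before the ATP read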
Cneo AK release = Cryptococcus neoformans lysis via adenylate kinase release. C. neoformans lysis, adenylate kinase release luminescence, 4 h; normalised: neutral wells 0, clomiphene wells 100. lysis activity, % at 15 µM. hit rate 0.2% among 360,000;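 active = mean lysis activity across replicates of at least 80%, whatever share of replicates individually reach that level; inactive = mean lysis activity below 80%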
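Material – Cryptococcus neoformans yeast cells · Quantity – 5 × 10^6 yeast cells/mL · Buffer or medium – YPD medium · Compound – single dose · Timing – 4 h static compound exposure, 37 °C, read 1 h post-reagent · Signal – adenylate kinase release luminescence · Read-out basis – lysis from increased AK signal · Benchmarks – Clomiphene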
DAGLB inh = diacylglycerol lipase beta (human) inhibition; Q8NCG7; inhibition, % at 5.17 µM; hit rate 0.059% among 340,000; HEK293T DAGLB membrane lysate, EnzChek fluorogenic substrate; in the data active = inhibition above about 34%;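 also: 0% = enzyme with vehicle and 100% = wells lacking enzyme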
Target sequence (Q8NCG7 whole entry, looked up): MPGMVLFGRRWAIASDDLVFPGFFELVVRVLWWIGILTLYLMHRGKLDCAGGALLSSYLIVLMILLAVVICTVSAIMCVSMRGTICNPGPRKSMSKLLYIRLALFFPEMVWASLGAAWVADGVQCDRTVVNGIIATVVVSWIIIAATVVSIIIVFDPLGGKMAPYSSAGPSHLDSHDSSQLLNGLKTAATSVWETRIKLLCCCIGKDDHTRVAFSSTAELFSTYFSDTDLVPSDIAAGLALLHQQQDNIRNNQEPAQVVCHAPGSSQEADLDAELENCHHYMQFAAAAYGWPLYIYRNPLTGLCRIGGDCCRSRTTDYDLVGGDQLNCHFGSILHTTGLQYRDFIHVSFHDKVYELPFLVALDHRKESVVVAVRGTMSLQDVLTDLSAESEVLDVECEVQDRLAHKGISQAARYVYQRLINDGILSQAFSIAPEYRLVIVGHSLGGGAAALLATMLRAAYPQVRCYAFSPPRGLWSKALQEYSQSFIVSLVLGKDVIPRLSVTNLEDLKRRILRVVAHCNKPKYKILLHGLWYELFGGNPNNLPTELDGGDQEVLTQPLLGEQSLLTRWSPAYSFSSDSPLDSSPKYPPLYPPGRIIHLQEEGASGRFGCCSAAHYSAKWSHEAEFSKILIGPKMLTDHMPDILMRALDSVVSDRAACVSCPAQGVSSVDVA
MT1-MMP act inh = MT1-MMP (human) activation inhibition; P50281; hit rate 0.061% among 360,000; HT1080 RFP-PRO-GFP cells, GFP/RFP ratio fluorescence, overnight; percent of plate control window, DMSO zero; GFP/RFP ratio change, % at 20 µM; AID 651647;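 active = GFP/RFP ratio change of at least 30% with cell ATP level not reduced by more than half and red fluorescence within 50% of control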
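Test system: HT1080 RFP-PRO-GFP cells; Benchmarks: DMSO and RFP-L50D-GFP cell wells; Timing: cells overnight before dosing, compound overnight, 37 °C, 5% CO2; Compound: one 20 µM compound dose with 1% DMSO; Read-out: GFP/RFP fluorescence ratio.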
* marks the source's active call; other numbers are inactive results; nt = not tested or not shown; ! = repeats disagree. Most compounds without a hit are left out; they make up all but 1.8% or so of the library.

SMILES | rRNA inh HTS | SKN-1 block | hiPSC survival | Cneo AK release | DAGLB inh | MT1-MMP act inh
Nc1ccc(Nc2nc(-c3ccncc3)cs2)cc1 | -17.0* | 10.8 | -1.4 | -1.2 | 7.2 | 1.8
COc1ccccc1NC(=O)C/C(N)=N/OCC(=O)Nc1cccc(Cl)c1 | nt | -6.0 | 0.9 | -1.0 | -4.5 | -1.1
CSC(=NS(=O)(=O)c1ccccc1)NNC(=O)c1c(-c2c(Cl)cccc2Cl)noc1C | -20.8* | 4.6 | 0.5 | nt | nt | 0.4
CN(C)N1C(N)=C(C#N)C(c2ccc(F)cc2)C2=C1CCCC2=O (stereo not drawn) | 9.6 | 2.8 | -0.5 | -0.6 | -0.5 | -0.4
C=CC[N+]1(CC#Cc2ccccc2)CCCC1 | 18.8 | -1.4 | 3.0 | nt | -1.2 | 3.5
CN1CCN(C(=O)C[C@@H]2CC[C@H]3[C@@H](COC[C@@H](O)CN3C(=O)Nc3ccc(Cl)cc3)O2)CC1 | -23.9 | nt | nt | -1.8 | nt | nt
COc1cccc(-c2ccc([C@@H]3[C@@H](CO)N4C(=O)CN(C(=O)NC(C)C)C[C@H]34)cc2)c1 | 2.9 | nt | nt | nt | nt | nt
C[C@@H]1CN([C@@H](C)CO)C(=O)c2cc(-c3cccc(C(=O)N(C)C)c3)cnc2O[C@@H]1CN(C)S(=O)(=O)c1ccccc1 | 2.5 | nt | nt | 0.0 | nt | nt
Cc1cccc(NC(=O)c2ccc3c(c2)C(=O)N(c2ccccc2C)C3=O)n1 | 0.9 | 43.0* | -0.5 | -4.1 | 0.2 | -1.5
N#C/C(=C\c1ccco1)c1nc2ccccc2s1 | nt | 88.4* | -3.4 | nt | -5.0 | -3.9
Cc1noc(C)c1S(=O)(=O)N(C)C[C@@H]1OCCCC[C@@H](C)Oc2ccc(NC(=O)CCCCCC(=O)Nc3ccccc3N)cc2C(=O)N([C@H](C)CO)C[C@@H]1C | -2.4 | nt | nt | 108.1* | nt | nt
COc1ccc(CN(C)C[C@H]2Oc3ccc(NC(=O)Nc4ccc(F)cc4)cc3CC(=O)N([C@H](C)CO)C[C@H]2C)cc1 | 2.7 | nt | nt | -0.5 | nt | nt
c1ccc(CCSc2ncnc3nc[nH]c23)cc1 | -10.7 | 2.9 | -2.0 | -0.4 | -6.6 | -2.6
CCOc1ccc2nc(NC(=O)CSc3ccc(Cl)cc3)sc2c1 | nt | 9.8 | -0.2 | nt | -6.0 | 2.4
CC(C)NC(=O)N(C)C[C@H]1Oc2ccc(NS(=O)(=O)c3ccc(F)cc3)cc2CC(=O)N([C@@H](C)CO)C[C@@H]1C | 2.7 | nt | nt | 0.1 | nt | nt
Cc1cc(C(=O)N2CCN(Cc3ccccc3)CC2)ccc1[N+](=O)[O-] | -4.6 | 4.9 | 0.8 | -1.8 | 1.4 | 2.4
CCN(c1ccccc1)S(=O)(=O)c1ccc2c(c1)N(C(C)=O)CCS2 | -25.9* | 20.6 | -0.5 | 1.2 | -3.4 | 0.6
CCN(CC(=O)Nc1ccccc1C(F)(F)F)C(=O)C1CC(=O)N(Cc2ccccc2)C1 (stereo not drawn) | 12.8 | 35.1* | -0.5 | -1.1 | 2.0 | -1.5
N#CCCN1CCN(C(=S)c2ccc(-c3ccc(Cl)cc3)o2)CC1 | -28.4* | -10.4 | -2.2 | 0.5 | 2.1 | -4.4
Cc1ccc(S(=O)(=O)NCC[C@@H]2CC[C@H](NC(=O)c3cnccn3)[C@H](CO)O2)cc1 | -0.2 | nt | nt | -1.0 | nt | nt
Cc1c(C(=O)OCC(=O)N(C)c2ccccc2)oc2ccccc12 | -28.1* | 3.9 | 0.2 | 13.8 | 0.3 | 3.0
CSc1nc2ccc(NS(=O)(=O)c3ccc(Br)s3)cc2s1 | -43.8* | 0.9 | -0.4 | nt | -6.4 | 1.3
CCOC(=O)c1ccc(N=Nc2c(C)c(C#N)c(O)[nH]c2=O)cc1 | nt | 41.4* | 0.9 | nt | -0.3 | 1.0
C[C@@H]1CN([C@H](C)CO)C(=O)c2cc(NS(=O)(=O)c3ccc(Cl)cc3)ccc2O[C@@H]1CN(C)S(=O)(=O)c1ccccc1 | -2.8 | nt | nt | -2.2 | nt | nt
O=c1c2ccccc2oc2cc(-c3ccc4cc[nH]c4c3)ccc12 | 9.2 | 19.5 | 4.2 | -0.9 | 0.7 | 3.3
SMILES | rRNA inh HTS | SKN-1 block | hiPSC survival | Cneo AK release | DAGLB inh | MT1-MMP act inh
CCc1cccc(NC(=O)CCC(=O)N2CCSc3ccccc32)c1 | -23.6* | 1.6 | -2.1 | 1.8 | -5.2 | 2.5
O=C(N[C@H]1CC[C@H](CC(=O)N2CCOCC2)O[C@@H]1CO)c1ccc2c(c1)OCO2 | 1.8 | nt | nt | -2.7 | nt | nt
OC(c1ccccn1)c1c[nH]c2ccccc12 (stereo not drawn) | nt | 36.8* | -1.8 | nt | 4.4 | -1.5
CCCNC(=O)C[C@H]1CC[C@H]2[C@@H](COC[C@@H](O)CN2C(=O)Nc2c(C)noc2C)O1 | 2.0 | nt | nt | 43.9 | nt | nt
O=C(Nc1oc2ccccc2c(=O)c1-c1ccc(Br)cc1)c1ccco1 | -22.8 | 20.5 | 0.0 | -1.8 | 3.1 | 1.2
c1ccc(CN2CCC(Nc3nc(-c4cccnc4)nc4ccccc34)CC2)cc1 | -32.5* | -8.2 | -0.9 | -0.3 | -0.1 | -2.3
CO[C@H]1CN(C)C(=O)c2cc(NC(=O)C3CC3)ccc2OC[C@@H](C)N(C(C)=O)C[C@@H]1C | 3.1 | nt | nt | -5.1 | nt | nt
O=C(Nc1cccc(F)c1)N[C@H]1CC[C@H](CCNS(=O)(=O)c2cccc(Cl)c2)O[C@@H]1CO | 1.5 | nt | nt | 105.4* | nt | nt
N#C[C@H]1[C@H](c2ccccc2C2=CCCCC2)[C@@H](CO)N1S(=O)(=O)c1cccc(F)c1 | -29.8 | nt | nt | nt | nt | nt
CC=Cc1ccc2n(c1=O)C[C@@H]1[C@@H](CO)[C@H](C(=O)NCc3ccccc3)[C@H]2N1Cc1ccccc1OC (mixture of isomers) | -0.1 | nt | nt | nt | nt | nt
O=Cc1c(OCc2ccccc2)ccc2ccccc12 | -36.6* | 15.7 | 2.8 | -1.3 | -8.9 | -2.3
C=C(C)n1c(=O)n(Cc2ccccc2C)c2ccccc21 | -30.8* | 11.9 | 0.1 | -0.4 | -5.4 | 0.6
CCOc1ccc(C(=O)/C=C/c2cc(OC)c(OC)c(OC)c2)cc1 | -19.5* | -0.8 | -0.1 | -0.3 | -4.6 | -6.3
Cc1ccc(S(=O)(=O)N2C/C=C\CN(S(=O)(=O)c3ccccc3Br)CC2)cc1 | -15.8 | -6.9 | -0.5 | -1.6 | -4.8 | -2.9
